Experimental data from ChEMBL document CHEMBL1124821, “Design of an antithrombotic-antihypertensive agent (Wy 27569). Synthesis and evaluation of a series of 2-heteroaryl-substituted dihydropyridines” (J Med Chem, 1990).
Where “and” joins values, the source holds several entries; their conditions need not be identical. Identical values can stand only once.

Columns and labels:
[1] = tested on: Rattus norvegicus; experiment: The compound was tested for reducing blood pressure in rats after 6 hours of 0.03 mmol/kg oral administration.; assay type: functional
Procedure, shortened: (§1)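 Female SHR (250–300 g) kept in 37 °C constant-temperature housing; systolic pressure measured by tail-cuff with a pneumatic pulse transducer. Rats below 155 mmHg discarded. Groups of four given a single oral dose in 0.5% (hydroxypropyl)methylcellulose–0.9% saline (10 mL/kg) or vehicle alone; pressure recorded before dosing and at 2, 6 and 24 h. Analysed by analysis of variance.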

[2] = tested on: Rattus norvegicus; experiment: Reduction in blood pressure of rats, 2 hr after 0.03 mmol/kg p.o. administration; assay type: functional; procedure, shortened: as §1
[3] = molecular target: Thromboxane-A synthase (Oryctolagus cuniculus); experiment: Inhibition of Thromboxane A2 synthase in rabbit platelets in vitro
[4] = tested on: Rattus norvegicus; experiment: The compound was tested for reducing blood pressure in rats after 6 hours of 0.03 mmol/kg oral administration; assay type: functional; procedure, shortened: as §1
[5] = tested on: Rattus norvegicus; experiment: The compound was tested for reducing blood pressure in rats after 2 hours of 0.003 mmol/kg oral administration.; assay type: functional; procedure, shortened: as §1
[6] = species on record: Homo sapiens; experiment: The compound was tested for effects of compound on 6-KPGF1alpha production at molar concentration of 10e-4 in human platelet rich plasma; assay type: functional
[7] = species on record: Homo sapiens; experiment: The compound was tested for effects of compound on TXB2 production at different molar concentration of 10e-4 in human platelet rich plasma; assay type: functional
[8] = species on record: Homo sapiens; experiment: The compound was tested for effects of compound on 6-KPGF1alpha production at molar concentration of 10e-6 in human platelet rich plasma; assay type: functional
[9] = tested on: Rattus norvegicus; experiment: The compound was tested for plasma levels of TXB2 in rats after 2 hr following dose 3(mg/kg) in oral administration.; assay type: functional, organism-based
Procedure, shortened: (§2)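 Female normotensive rats killed by CO₂ asphyxiation 2 h after oral dosing with compound or vehicle (n = 10–13 per group). Blood taken from the posterior vena cava with 1% EDTA, centrifuged at once (10000g, 10 min), and plasma stored at –30 °C. TXB₂ and 6-KPGF1α measured by radioimmunoassay, in pg/mL, mean ± SEM. p < 0.05 versus controls taken as significant.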

[10] = species on record: Homo sapiens; experiment: The compound was tested for effects of compound on 6-KPGF1alpha production at molar concentration of 10e-3 in human platelet rich plasma; assay type: functional
[11] = species on record: Homo sapiens; experiment: The compound was tested for effects of compound on TXB2 production at different molar concentration of 10e-3 in human platelet rich plasma; assay type: functional
[12] = species on record: Homo sapiens; experiment: The compound was tested for effects of compound on TXB2 production at different molar concentration of 10e-6 in human platelet rich plasma; assay type: functional
[13] = tested on: Rattus norvegicus; experiment: The compound was tested for plasma levels of 6-KPGF1alpha in rats after 2 hr following dose 3(mg/kg) in oral administration. (p<0.05); assay type: functional, organism-based; procedure, shortened: as §2
[14] = species on record: Homo sapiens; experiment: The compound was tested for effects of compound on 6-KPGF1alpha production at molar concentration of 10e-5 in human platelet rich plasma; assay type: functional
[15] = species on record: Homo sapiens; experiment: The compound was tested for effects of compound on 6-KPGF1alpha production at molar concentration of 10e-7 in human platelet rich plasma; assay type: functional
[16] = species on record: Homo sapiens; experiment: The compound was tested for effects of compound on TXB2 production at different molar concentration of 10e-7 in human platelet rich plasma; assay type: functional
[17] = tested on: Rattus norvegicus; experiment: The compound was tested for plasma levels of 6-KPGF1alpha in rats after 2 hr following dose 10(mg/kg) in oral administration.; assay type: functional, organism-based; procedure, shortened: as §2
[18] = species on record: Homo sapiens; experiment: The compound was tested for effects of compound on TXB2 production at different molar concentration of 10e-5 in human platelet rich plasma; assay type: functional
[19] = tested on: Rattus norvegicus; experiment: The compound was tested for plasma levels of TXB2 in rats after 2 hr following dose 10(mg/kg) in oral administration.; assay type: functional, organism-based; procedure, shortened: as §2
[20] = tested on: Rattus norvegicus; experiment: The compound was tested for reducing blood pressure in rats after 6 hours of 0.003 mmol/kg oral administration.; assay type: functional; procedure, shortened: as §1
[21] = tested on: Rattus norvegicus; experiment: The compound was tested for plasma levels of TXB2 in rats after 2 hr following dose 1(mg/kg) in oral administration; assay type: functional, organism-based; procedure, shortened: as §2
[22] = tested on: Rattus norvegicus; experiment: The compound was tested for reducing blood pressure in rats after 2 hours of 0.03 mmol/kg oral administration; assay type: functional; procedure, shortened: as §1
[23] = tested on: Rattus norvegicus; experiment: The compound was tested for plasma levels of 6-KPGF1alpha in rats after 2 hr following dose 3(mg/kg) in oral administration; assay type: functional, organism-based; procedure, shortened: as §2
[24] = tested on: Rattus norvegicus; experiment: The compound was tested for plasma levels of TXB2 in rats after 2 hr following dose 0.3(mg/kg) in oral administration; assay type: functional, organism-based; procedure, shortened: as §2
[25] = tested on: Rattus norvegicus; experiment: The compound was tested for plasma levels of TXB2 in rats after 2 hr following dose 10(mg/kg) in oral administration; assay type: functional, organism-based; procedure, shortened: as §2
[26] = tested on: Rattus norvegicus; experiment: The compound was tested for plasma levels of 6-KPGF1alpha in rats after 2 hr following dose 0.3(mg/kg) in oral administration; assay type: functional, organism-based; procedure, shortened: as §2
[27] = tested on: Rattus norvegicus; experiment: The compound was tested for reducing blood pressure in rats after 2 hours of 0.003 mmol/kg oral administration; assay type: functional; procedure, shortened: as §1
[28] = species on record: Homo sapiens; experiment: The compound was tested for effects of compound on TXB2 production at molar concentration of 10e-6 in human platelet rich plasma; assay type: functional
[29] = tested on: Rattus norvegicus; experiment: The compound was tested for plasma levels of TXB2 in rats after 2 hr following dose 3(mg/kg) in oral administration (P<0.05); assay type: functional, organism-based; procedure, shortened: as §2
[30] = species on record: Homo sapiens; experiment: The compound was tested for effects of compound on TXB2 production at molar concentration of 10e-5 in human platelet rich plasma; assay type: functional
[31] = species on record: Homo sapiens; experiment: The compound was tested for effects of compound on TXB2 production at molar concentration of 10e-7 in human platelet rich plasma; assay type: functional
[32] = species on record: Homo sapiens; experiment: The compound was tested for effects of compound on TXB2 production at molar concentration of 10e-4 in human platelet rich plasma; assay type: functional
[33] = tested on: Rattus norvegicus; experiment: The compound was tested for plasma levels of TXB2 in rats after 2 hr following dose 3(mg/kg) in oral administration. (p<0.05); assay type: functional, organism-based; procedure, shortened: as §2
[34] = species on record: Homo sapiens; experiment: The compound was tested for effects of compound on TXB2 production at molar concentration of 10e-3 in human platelet rich plasma; assay type: functional

SMILES: CCO/C(O)=C1\C(Cn2ccnc2)=NC(C)=C(C(=O)OC(C)C)C1c1cccc([N+](=O)[O-])c1.Cl (stereo unspecified)
- Decrease in blood pressure [1]: 19%
- Decrease in blood pressure [2]: 21%

SMILES: CCO/C(O)=C1\C(C)=NC(Cn2ccnc2)=C(C(=O)OC)C1c1cccc([N+](=O)[O-])c1 (stereo unspecified)
- IC50 [3]: 2.2 µM

SMILES: CCO/C(O)=C1\C(COCCn2ccnc2)=NC(C)=C(C(=O)OC)C1c1cccc([N+](=O)[O-])c1.Cl (stereo unspecified)
- Decrease in blood pressure [2]: 56%
- Decrease in blood pressure [4]: 42%

SMILES: CCO/C(O)=C1\C(Cn2ccnc2)=NC(C)=C(C(=O)OC)C1c1ccccc1OC(F)F (stereo unspecified)
- Decrease in blood pressure [2]: 55% and 48%

SMILES: CCOC(=O)C1=C(C)N=C(CCn2ccnc2)/C(=C(/O)OCC)C1c1ccccc1[N+](=O)[O-].O=C(O)/C=C\C(=O)O (stereo unspecified)
- IC50 [3]: 2.3 µM
- Decrease in blood pressure [2]: 44%

SMILES: COC(=O)C1=C(C)N=C(Cn2ccnc2)/C(=C(/O)OC)C1c1cccc([N+](=O)[O-])c1.Cl (stereo unspecified)
- Decrease in blood pressure [1]: 27%
- Decrease in blood pressure [2]: 42%

SMILES: CCO/C(O)=C1\C(Cn2ccnc2)=NC(C)=C(C(=O)OC)C1c1cccc(C(F)(F)F)c1Cl (stereo unspecified)
- Decrease in blood pressure [5]: 16%
- Decrease in blood pressure [1]: 52%
- Decrease in blood pressure [2]: 60%

SMILES: CCOC(=O)C1=C(CCn2ccnc2)N=C(CCn2ccnc2)/C(=C(/O)OCC)C1c1cccc([N+](=O)[O-])c1 (stereo unspecified)
- IC50 [3]: 5.3 µM

SMILES: CCOC(=O)C1=C(C)NC(C)=C(C(=O)OC)C1c1cccc([N+](=O)[O-])c1 (stereo unspecified) [NITRENDIPINE]
- Production [6]: 121%
- Production [7]: 40%
- Production [8]: 113%
- Plasma concentration [9]: 564 pg/mL
- Production [10]: 96%
- Production [11]: 35%
- Production [12]: 84%
- Plasma concentration [13]: 62 pg/mL
- Production [14]: 136%
- Production [15]: 112%
- Production [16]: 87%
- Plasma concentration [17]: 60 pg/mL
- Production [18]: 81%
- Decrease in blood pressure [2]: 33%
- Plasma concentration [19]: 562 pg/mL

SMILES: CCO/C(O)=C1\C(Cn2ccnc2)=NC(C)=C(C(=O)OC)C1c1ccccc1[N+](=O)[O-] (stereo unspecified)
- Decrease in blood pressure [20]: 14%
- Decrease in blood pressure [5]: 44%
- Decrease in blood pressure [1]: 56%
- Decrease in blood pressure [2]: 59%

SMILES: CCOC(=O)C1=C(COc2cccnc2)NC(C)=C(C(=O)OC)C1c1cccc([N+](=O)[O-])c1.Cl (stereo unspecified)
- Decrease in blood pressure [2]: 40%

SMILES: CCO/C(O)=C1\C(C)=NC(Cn2ccnc2)=C(C(=O)OC)C1c1cccc(C(F)(F)F)c1Cl (stereo unspecified)
- IC50 [3]: 125 µM
- Decrease in blood pressure [2]: 16%

SMILES: Br.CCO/C(O)=C1\C(Cn2ccnc2)=NC(C)=C(C(=O)OC)C1c1c(F)cccc1Cl (stereo unspecified)
- IC50 [3]: 19.5 µM
- Decrease in blood pressure [2]: 48% and 35%

SMILES: CCOC(=O)C1=C(C)N=C(Cn2ccnc2)/C(=C(/O)OCC)C1c1cccc([N+](=O)[O-])c1.Cl (stereo unspecified)
- Decrease in blood pressure [1]: 13%
- Decrease in blood pressure [2]: 47%

SMILES: CCO/C(O)=C1\C(Cn2ccnc2)=NC(C)=C(C(=O)OC)C1c1ccccc1Cl (stereo unspecified)
- IC50 [3]: 0.5 µM
- Decrease in blood pressure [1]: 15%
- Decrease in blood pressure [2]: 31%

SMILES: CCO/C(O)=C1\C(Cn2ccnc2)=NC(C)=C(C(=O)OC)C1c1cccc([N+](=O)[O-])c1.Cl (stereo unspecified)
- Plasma level [21]: 402 pg/mL
- Production [6]: 431%
- Decrease in blood pressure [22]: 51%
- Production [7]: 10%
- Production [8]: 112%
- Production [10]: 460%
- Plasma level [23]: 68 pg/mL
- Production [11]: 0%
- Plasma level [24]: 484 pg/mL
- Production [14]: 119%
- Plasma level [25]: 280 pg/mL
- Plasma level [26]: 22 pg/mL
- Decrease in blood pressure [27]: 34%
- Production [28]: 67%
- Plasma level [29]: 330 pg/mL
- Production [15]: 100%
- Production [30]: 43%
- Plasma level [17]: 94 pg/mL
- Production [31]: 92%
- Decrease in blood pressure [4]: 38% and 28%

SMILES: O=C(O)c1ccc(OCCn2ccnc2)cc1 [DAZOXIBEN]
- Production [6]: 460%
- Production [8]: 463%
- Plasma level [9]: 384 pg/mL
- Production [10]: 345%
- Production [32]: 5%
- Production [14]: 603%
- Plasma level [33]: 384 pg/mL
- Production [28]: 69%
- Production [15]: 115%
- Production [30]: 21%
- Production [31]: 97.5%
- Production [34]: 2%
- Plasma level [19]: 270 pg/mL and 202 pg/mL

SMILES: CCO/C(O)=C1\C(Cn2ccnc2)=NC(C)=C(C(=O)OC)C1c1cccc(Cl)c1Cl (stereo unspecified)
- Decrease in blood pressure [20]: 20%
- Decrease in blood pressure [5]: 40%
- Decrease in blood pressure [1]: 49%
- Decrease in blood pressure [2]: 54%

SMILES: CCO/C(O)=C1\C(COCCc2cccnc2)=NC(C)=C(C(=O)OC)C1c1cccc([N+](=O)[O-])c1.Cl (stereo unspecified)
- Decrease in blood pressure [2]: 40%

SMILES: CCO/C(O)=C1\C(COCc2cccnc2)=NC(C)=C(C(=O)OC)C1c1cccc([N+](=O)[O-])c1.Cl (stereo unspecified)
- Decrease in blood pressure [2]: 18%

SMILES: CCO/C(O)=C1\C(C)=NC(Cn2ccnc2)=C(C(=O)OC)C1c1ccccc1OC(F)F (stereo unspecified)
- IC50 [3]: 25 µM
- Decrease in blood pressure [1]: 31%
- Decrease in blood pressure [2]: 48%

SMILES: CCO/C(O)=C1\C(Cn2ccnc2)=NC(Cn2ccnc2)=C(C(=O)OC)C1c1cccc([N+](=O)[O-])c1 (stereo unspecified)
- IC50 [3]: 0.6 µM
